Results taken from ChEMBL document CHEMBL1157505, “Design and in vitro characterization of highly sst2-selective somatostatin antagonists suitable for radiotargeting” (J Med Chem, 2008).
Active and inactive are the calls of the source. No cut-off for these calls is given here.

Columns and labels:
[1] = molecular target: Somatostatin receptor type 4 (Homo sapiens, UniProt P31391); assay: Displacement of [125I][LTT]SRIF28 from human cloned sst4 receptor by autoradiography
[2] = molecular target: Somatostatin receptor type 1 (Homo sapiens, UniProt P30872); assay: Displacement of [125I][LTT]SRIF28 from human cloned sst1 receptor by autoradiography
[3] = molecular target: Somatostatin receptor type 5 (Homo sapiens, UniProt P35346); assay: Displacement of [125I][LTT]SRIF28 from human cloned sst5 receptor by autoradiography
[4] = molecular target: Somatostatin receptor type 3 (Homo sapiens, UniProt P32745); assay: Displacement of [125I][LTT]SRIF28 from human cloned sst3 receptor by autoradiography
[5] = molecular target: T1, Somatostatin receptor type 2 (Homo sapiens, UniProt P30874); assay: Displacement of [125I][LTT]SRIF28 from human cloned sst2 receptor by autoradiography
[6] = molecular target: T1, Somatostatin receptor type 2; assay: Antagonist activity at T7 epitope tagged human cloned sst2 expressed in HEK293 cells assessed as [Tyr3]octreotide-induced intracellular calcium release upto 10 uM; format: functional, cell-based
Procedure, shortened: (§1)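 HEK-sst2 cells seeded on poly-D-lysine, cultured 1 day, loaded with Fluo-4NW dye (assay buffer HBSS/20 mM HEPES, 2.5 mM probenecid) 30 min 37 °C plus 30 min RT. Analogues alone up to 10 μM, or [Tyr3]-octreotide with 100-fold excess analogue; fluorescence (ex 485/em 520 nm) recorded 60 s at RT; percentage of ionomycin (25 μM) maximum over baseline; ≥3 experiments in triplicate.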

[7] = molecular target: T1, Somatostatin receptor type 2; assay: Antagonist activity at T7 epitope tagged human cloned sst2 receptor expressed in HEK293 cells assessed as inhibition of [Tyr3]octreotide-induced receptor internalization upto 10 uM; format: functional, cell-based
Procedure, shortened: (§2)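 Surface T7-tagged sst2 on HEK-sst2 cells labelled with anti-T7 antibody 2 h RT in DMEM-LH, then cells exposed 30 min at 37 °C to analogue (alone up to 10 μM or with [Tyr3]-octreotide), fixed in 3% paraformaldehyde, probed with HRP anti-mouse IgG, ABTS read at OD405; surface receptor as % of untreated; mean ± SEM, three experiments in duplicate.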

[8] = molecular target: T1, Somatostatin receptor type 2; assay: Antagonist activity at T7 epitope tagged human cloned sst2 receptor expressed in HEK293 cells assessed as inhibition of [Tyr3]octreotide-induced receptor internalization upto 10 uM by immunofluorescence-based assay; format: functional, cell-based
Procedure, shortened: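 Immunofluorescence microscopy with sst2-specific antibody R2-88 on HEK-sst2 cells treated 30 min with vehicle, 100 nM [Tyr3]-octreotide, 100 nM [Tyr3]-octreotide plus 100-fold excess (10 μM) analogue, or analogue alone at 10 μM; internalization scored as punctate perinuclear staining.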

[9] = molecular target: T1, Somatostatin receptor type 2; assay: Antagonist activity at T7 epitope tagged human cloned sst2 expressed in HEK293 cells assessed as intracellular calcium release upto 10 uM; format: functional, cell-based; procedure, shortened: as §1
[10] = molecular target: T1, Somatostatin receptor type 2; assay: Antagonist activity at T7 epitope tagged human cloned sst2 receptor expressed in HEK293 cells assessed as inhibition of receptor internalization upto 10 uM by ELISA; format: functional, cell-based; procedure, shortened: as §2

T1 sequence (P30874 whole entry): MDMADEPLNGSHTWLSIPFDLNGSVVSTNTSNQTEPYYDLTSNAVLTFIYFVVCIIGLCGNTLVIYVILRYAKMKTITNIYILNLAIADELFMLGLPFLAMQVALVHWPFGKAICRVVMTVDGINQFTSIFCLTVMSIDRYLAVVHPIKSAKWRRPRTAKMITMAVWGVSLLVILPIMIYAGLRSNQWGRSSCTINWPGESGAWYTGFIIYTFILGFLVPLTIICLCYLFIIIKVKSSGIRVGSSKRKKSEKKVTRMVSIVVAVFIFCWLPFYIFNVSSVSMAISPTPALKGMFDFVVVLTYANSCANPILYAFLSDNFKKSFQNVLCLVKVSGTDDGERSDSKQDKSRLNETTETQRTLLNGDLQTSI
Somatostatin receptor type 1, sequence (P30872 whole entry): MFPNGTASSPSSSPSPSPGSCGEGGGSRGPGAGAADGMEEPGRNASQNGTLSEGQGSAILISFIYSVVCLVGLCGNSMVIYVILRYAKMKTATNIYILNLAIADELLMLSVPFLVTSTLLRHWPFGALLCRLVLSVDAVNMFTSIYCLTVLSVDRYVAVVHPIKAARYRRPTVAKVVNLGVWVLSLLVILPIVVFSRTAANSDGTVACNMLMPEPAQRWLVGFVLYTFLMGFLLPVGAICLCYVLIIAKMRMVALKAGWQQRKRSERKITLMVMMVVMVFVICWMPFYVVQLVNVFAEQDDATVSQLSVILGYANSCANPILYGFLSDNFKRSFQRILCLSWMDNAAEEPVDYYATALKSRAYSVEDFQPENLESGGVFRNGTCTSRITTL
Somatostatin receptor type 4, sequence (P31391 whole entry): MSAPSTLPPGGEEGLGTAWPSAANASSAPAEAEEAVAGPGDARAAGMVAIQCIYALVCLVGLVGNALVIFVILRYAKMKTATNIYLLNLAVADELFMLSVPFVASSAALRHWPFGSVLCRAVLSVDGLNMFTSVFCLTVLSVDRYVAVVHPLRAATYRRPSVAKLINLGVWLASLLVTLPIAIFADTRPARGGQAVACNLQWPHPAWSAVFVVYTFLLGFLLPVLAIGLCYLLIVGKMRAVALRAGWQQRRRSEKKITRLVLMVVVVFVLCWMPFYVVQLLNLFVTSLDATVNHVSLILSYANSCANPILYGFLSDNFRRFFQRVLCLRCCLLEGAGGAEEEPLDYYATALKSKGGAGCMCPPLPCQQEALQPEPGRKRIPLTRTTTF
Somatostatin receptor type 5, sequence (P35346 whole entry): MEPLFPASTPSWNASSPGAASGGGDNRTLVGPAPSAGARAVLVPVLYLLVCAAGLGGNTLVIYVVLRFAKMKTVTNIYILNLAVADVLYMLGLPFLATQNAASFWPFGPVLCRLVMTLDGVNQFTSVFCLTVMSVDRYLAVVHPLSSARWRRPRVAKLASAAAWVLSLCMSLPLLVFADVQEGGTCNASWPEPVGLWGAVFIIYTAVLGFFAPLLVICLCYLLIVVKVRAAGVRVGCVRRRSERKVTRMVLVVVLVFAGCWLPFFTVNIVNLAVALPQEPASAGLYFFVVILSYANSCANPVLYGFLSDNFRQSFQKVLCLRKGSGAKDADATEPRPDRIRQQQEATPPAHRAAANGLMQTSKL
Somatostatin receptor type 3, sequence (P32745 whole entry): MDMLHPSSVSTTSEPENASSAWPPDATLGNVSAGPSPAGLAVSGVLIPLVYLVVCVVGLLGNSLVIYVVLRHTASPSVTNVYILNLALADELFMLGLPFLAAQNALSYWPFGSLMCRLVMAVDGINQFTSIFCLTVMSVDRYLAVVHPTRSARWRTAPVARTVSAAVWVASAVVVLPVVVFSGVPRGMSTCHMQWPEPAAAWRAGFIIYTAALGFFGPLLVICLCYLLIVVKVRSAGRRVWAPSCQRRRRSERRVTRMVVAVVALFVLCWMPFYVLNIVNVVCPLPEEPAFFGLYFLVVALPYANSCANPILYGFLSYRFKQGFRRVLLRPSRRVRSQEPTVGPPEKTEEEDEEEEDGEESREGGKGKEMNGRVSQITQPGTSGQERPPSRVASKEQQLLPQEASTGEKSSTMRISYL

Row | Compound | IC50 [1] [nM] | IC50 [2] [nM] | IC50 [3] [nM] | IC50 [4] [nM] | IC50 [5] [nM] | Activity [6] | Activity [7] | Activity [8] | Activity [9] | Activity [10]
1 | C[C@@H](O)[C@@H]1NC(=O)[C@H](CCCCN)NC(=O)[C@@H](Cc2ccc(NC(N)=O)cc2)NC(=O)[C@H](Cc2ccc(NC(=O)[C@@H]3CC(=O)NC(=O)N3)cc2)NC(=O)[C@H](NC(=O)[C@H](Cc2ccc(Cl)cc2)NC(=O)CN2CCN(CC(=O)O)CCN(CC(=O)O)CCN(CC(=O)O)CC2)CSSC[C@@H](C(=O)N[C@@H](Cc2ccc3ccccc3c2)C(N)=O)NC1=O | > 1000 | > 1000 | > 1000 | > 1000 | 1.7 | – | – | – | – | –
2 | C[C@@H](O)[C@@H]1NC(=O)[C@H](CCCCN)NC(=O)[C@@H](Cc2ccc(NC(N)=O)cc2)NC(=O)[C@H](Cc2ccc(NC(=O)[C@@H]3CC(=O)NC(=O)N3)cc2)NC(=O)[C@H](NC(=O)[C@@H](N)Cc2ccc([N+](=O)[O-])cc2)CSSC[C@@H](C(=O)N[C@@H](Cc2ccc3ccccc3c2)C(N)=O)NC1=O | > 1000 | > 1000 | > 1000 | 451 | 2.7 | – | – | – | – | –
3 | C[C@@H](O)[C@@H]1NC(=O)[C@H](CCCCN)NC(=O)[C@@H](Cc2ccc(NC(N)=O)cc2)NC(=O)[C@H](Cc2ccc(O)cc2)NC(=O)[C@H](NC(=O)[C@@H](Cc2ccc([N+](=O)[O-])cc2)NC(=O)CN2CCN(CC(=O)O)CCN(CC(=O)O)CCN(CC(=O)O)CC2)CSSC[C@@H](C(=O)N[C@H](Cc2ccc(O)cc2)C(N)=O)NC1=O | – | – | – | – | – | Active | Active | Active | inactive | –
4 | C[C@@H](O)[C@@H]1NC(=O)[C@H](CCCCN)NC(=O)[C@@H](Cc2ccc(NC(N)=O)cc2)NC(=O)[C@H](Cc2ccc(NC(=O)[C@@H]3CC(=O)NC(=O)N3)cc2)NC(=O)[C@H](NC(=O)[C@H](Cc2ccc(Cl)cc2)NC(=O)CN2CCN(CC(=O)O)CCN(CC(=O)O)CCN(CC(=O)O)CC2)CSSC[C@@H](C(=O)N[C@H](Cc2ccc(O)cc2)C(N)=O)NC1=O | > 1000 | > 1000 | > 1000 | > 1000 | – | – | – | – | – | –
5 | C[C@@H](O)[C@@H]1NC(=O)[C@H](CCCCN)NC(=O)[C@@H](Cc2c[nH]c3ccccc23)NC(=O)[C@H](Cc2ccc(NC(N)=O)cc2)NC(=O)[C@H](NC(=O)[C@H](Cc2ccc(Cl)cc2)NC(=O)CCOCCOCCOCCNC(=O)CN2CCN(CC(=O)O)CCN(CC(=O)O)CCN(CC(=O)O)CC2)CSSC[C@@H](C(=O)N[C@@H](Cc2ccc3ccccc3c2)C(N)=O)NC1=O | 728 | > 1000 | 895 | 88 | 40 | – | – | – | – | –
6 | C[C@@H](O)[C@@H]1NC(=O)[C@H](CCCCN)NC(=O)[C@@H](Cc2c[nH]c3ccccc23)NC(=O)[C@H](Cc2ccc(NC(N)=O)cc2)NC(=O)[C@H](NC(=O)[C@@H](N)Cc2ccc(Cl)cc2)CSSC[C@@H](C(=O)N[C@@H](Cc2ccc(NC(=O)[C@@H]3CC(=O)NC(=O)N3)cc2)C(N)=O)NC1=O | > 1000 | > 1000 | 320 | 162 | 27 | – | – | – | – | –
7 | C[C@@H](O)[C@@H]1NC(=O)[C@H](CCCCN)NC(=O)[C@@H](Cc2c[nH]c3ccccc23)NC(=O)[C@H](Cc2ccc(O)c(I)c2)NC(=O)[C@H](NC(=O)[C@H](Cc2ccc([N+](=O)[O-])cc2)NC(=O)CN2CCN(CC(=O)O)CCN(CC(=O)O)CCN(CC(=O)O)CC2)CSSC[C@@H](C(=O)N[C@H](Cc2ccc(O)cc2)C(N)=O)NC1=O | 455 | > 1000 | > 1000 | > 1000 | 1.2 | – | – | – | – | –
8 | C[C@@H](O)[C@@H]1NC(=O)[C@H](CCCCN)NC(=O)[C@@H](Cc2c[nH]c3ccccc23)NC(=O)[C@H](Cc2ccc(O)c(I)c2)NC(=O)[C@H](NC(=O)[C@@H](Cc2ccc([N+](=O)[O-])cc2)NC(=O)CN2CCN(CC(=O)O)CCN(CC(=O)O)CCN(CC(=O)O)CC2)CSSC[C@@H](C(=O)N[C@H](Cc2ccc(O)cc2)C(N)=O)NC1=O | – | – | – | – | – | Active | Active | Active | inactive | inactive
9 | C[C@@H](O)[C@@H]1NC(=O)[C@H](CCCCN)NC(=O)[C@@H](Cc2ccc(NC(N)=O)cc2)NC(=O)[C@H](Cc2ccc(NC(=O)[C@@H]3CC(=O)NC(=O)N3)cc2)NC(=O)[C@H](NC(=O)[C@@H](Cc2ccc(Cl)cc2)NC(=O)CN2CCN(CC(=O)O)CCN(CC(=O)O)CCN(CC(=O)O)CC2)CSSC[C@@H](C(=O)N[C@H](Cc2ccc(O)cc2)C(N)=O)NC1=O | – | – | – | – | – | Active | Active | Active | inactive | –
10 | C[C@@H](O)[C@@H]1NC(=O)[C@H](CCCCN)NC(=O)[C@@H](Cc2ccc(NC(N)=O)cc2)NC(=O)[C@H](Cc2ccc(O)cc2)NC(=O)[C@H](NC(=O)[C@@H](Cc2ccc(Cl)cc2)NC(=O)CN2CCN(CC(=O)O)CCN(CC(=O)O)CCN(CC(=O)O)CC2)CSSC[C@@H](C(=O)N[C@@H](Cc2ccc3ccccc3c2)C(N)=O)NC1=O | – | – | – | – | – | Active | Active | – | inactive | –
11 | C[C@@H](O)[C@@H]1NC(=O)[C@H](CCCCN)NC(=O)[C@@H](Cc2ccc(NC(N)=O)cc2)NC(=O)[C@H](Cc2ccc(NC(=O)[C@@H]3CC(=O)NC(=O)N3)cc2)NC(=O)[C@H](NC(=O)[C@@H](N)Cc2ccc(Cl)cc2)CSSC[C@@H](C(=O)N[C@@H](Cc2ccc3ccccc3c2)C(N)=O)NC1=O | > 1000 | > 1000 | > 1000 | 83 | 2.4 | – | – | – | – | –
12 | C[C@@H](O)[C@@H]1NC(=O)[C@H](CCCCN)NC(=O)[C@@H](Cc2c[nH]c3ccccc23)NC(=O)[C@H](Cc2ccc(NC(N)=O)cc2)NC(=O)[C@H](NC(=O)[C@H](N)Cc2ccc(Cl)cc2)CSSC[C@@H](C(=O)N[C@@H](Cc2ccc3ccccc3c2)C(N)=O)NC1=O | – | – | – | – | – | Active | Active | – | inactive | –
13 | C[C@@H](O)[C@@H]1NC(=O)[C@H](CCCCN)NC(=O)[C@@H](Cc2c[nH]c3ccccc23)NC(=O)[C@H](Cc2ccc(O)cc2)NC(=O)[C@H](NC(=O)[C@@H](Cc2ccc([N+](=O)[O-])cc2)NC(=O)CN2CCN(CC(=O)O)CCN(CC(=O)O)CCN(CC(=O)O)CC2)CSSC[C@@H](C(=O)N[C@H](Cc2ccc(O)cc2)C(N)=O)NC1=O | – | – | – | – | – | Active | Active | – | inactive | –
